Columns and labels:
Type in all cases: functional, cell-based
[1] = biological target: T1, Organic anion transporter 3 (Homo sapiens, UniProt Q8TCC7); assay: TP_TRANSPORTER: inhibition of Ochratoxin A uptake (OTA: 1 uM, PCG: 200 uM) in OAT3-expressing S2 cells; settings: mouse, s2, 200 µM
T1 sequence (Q8TCC7 whole entry): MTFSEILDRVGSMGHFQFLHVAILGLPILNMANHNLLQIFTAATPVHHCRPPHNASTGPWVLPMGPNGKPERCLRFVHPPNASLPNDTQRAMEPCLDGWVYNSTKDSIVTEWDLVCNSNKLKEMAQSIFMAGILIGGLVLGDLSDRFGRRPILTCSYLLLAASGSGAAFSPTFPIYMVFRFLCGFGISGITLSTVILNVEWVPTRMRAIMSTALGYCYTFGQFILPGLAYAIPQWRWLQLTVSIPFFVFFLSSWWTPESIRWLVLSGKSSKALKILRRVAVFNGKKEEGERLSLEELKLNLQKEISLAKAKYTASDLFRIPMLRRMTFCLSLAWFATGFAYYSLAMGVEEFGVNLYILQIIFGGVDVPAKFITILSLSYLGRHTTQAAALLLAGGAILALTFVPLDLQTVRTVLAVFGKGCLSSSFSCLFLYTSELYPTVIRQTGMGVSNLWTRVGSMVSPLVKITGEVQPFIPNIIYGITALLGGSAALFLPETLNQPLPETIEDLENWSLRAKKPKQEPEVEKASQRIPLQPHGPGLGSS
Method in brief: (§1)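 Mouse proximal tubule second-segment (S2) cells stably expressing human OAT1 or OAT3. Uptake of [³H]-labelled ochratoxin A was measured with and without added OAT substrates as inhibitors.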

[2] = biological target: T1, Organic anion transporter 3; assay: TP_TRANSPORTER: inhibition of Ochratoxin A uptake in OAT3-expressing S2 cells
[3] = biological target: T2, OAT3 (Organic anion transporter 3) (Homo sapiens, UniProt Q8TCC7); assay: TP_TRANSPORTER: uptake in OAT3-expressing S2 cells; settings: mouse, S2 cells that express OAT3
T2 sequence (Q8TCC7 whole entry): T1 sequence (Q8TCC7 whole entry)
Method in brief: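 S2 proximal tubule cells from mice stably expressing human OAT3. [³H]-ochratoxin A uptake was followed over time and concentration, and the apparent Km was taken from the saturable uptake.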

[4] = biological target: T1, Organic anion transporter 3; assay: TP_TRANSPORTER: inhibition of Ochratoxin A uptake (OTA: 1 uM, Aspartame: 200 uM) in OAT3-expressing S2 cells; settings: s2, 200 µM; method in brief: as §1
[5] = biological target: T3, Solute carrier family 22 member 6 (Homo sapiens, UniProt Q4U2R8); assay: TP_TRANSPORTER: inhibition of Ochratoxin A uptake (OTA: 1 uM, Aspartame: 200 uM) in OAT1-expressing S2 cells; settings: s2, 200 µM; method in brief: as §1
T3 sequence (Q4U2R8 whole entry): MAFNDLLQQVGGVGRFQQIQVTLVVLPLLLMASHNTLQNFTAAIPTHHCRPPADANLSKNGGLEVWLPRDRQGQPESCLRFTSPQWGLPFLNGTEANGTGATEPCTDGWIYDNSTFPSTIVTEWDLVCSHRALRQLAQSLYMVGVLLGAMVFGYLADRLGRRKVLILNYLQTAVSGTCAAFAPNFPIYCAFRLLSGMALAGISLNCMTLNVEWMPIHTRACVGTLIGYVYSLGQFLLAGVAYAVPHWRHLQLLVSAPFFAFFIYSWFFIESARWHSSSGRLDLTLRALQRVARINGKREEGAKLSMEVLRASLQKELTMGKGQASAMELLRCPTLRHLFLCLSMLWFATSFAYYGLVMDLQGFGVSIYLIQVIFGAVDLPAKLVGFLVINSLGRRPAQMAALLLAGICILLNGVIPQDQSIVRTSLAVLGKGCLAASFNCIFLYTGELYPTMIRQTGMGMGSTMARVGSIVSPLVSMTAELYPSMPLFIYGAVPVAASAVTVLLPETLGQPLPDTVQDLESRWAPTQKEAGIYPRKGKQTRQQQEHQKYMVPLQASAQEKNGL

[6] = biological target: T1, Organic anion transporter 3; assay: TP_TRANSPORTER: inhibition of Ochratoxin A uptake (OTA: 1 uM, Indomethacin: 200 uM) in OAT3-expressing S2 cells; settings: mouse, s2, 200 µM; method in brief: as §1
[7] = biological target: T3, Solute carrier family 22 member 6; assay: TP_TRANSPORTER: inhibition of Ochratoxin A uptake (OTA: 1 uM, Indomethacin: 200 uM) in OAT1-expressing S2 cells; settings: mouse, s2, 200 µM; method in brief: as §1

CC1(C)S[C@@H]2[C@H](NC(=O)Cc3ccccc3)C(=O)N2[C@H]1C(=O)O [PENICILLIN G]
Activity [1]: inhibitor [(at a rough estimate) 35 % of control]

CN1C(C(=O)Nc2ccccn2)=C(O)c2ccccc2S1(=O)=O [PIROXICAM]
Ki [2]: 4.88 µM

C[C@@H]1Cc2c(Cl)cc(C(=O)N[C@@H](Cc3ccccc3)C(=O)O)c(O)c2C(=O)O1 [3R14S-OCHRATOXIN A]
Km [3]: 0.75 µM

CCCCCCCC(=O)O [OCTANOIC ACID]
Ki [2]: 8.6 µM

CC1=C2C(=CO[C@H](C)[C@H]2C)C(O)=C(C(=O)O)C1=O [CITRININ]
Ki [2]: 15.4 µM

COC(=O)[C@H](Cc1ccccc1)NC(=O)[C@@H](N)CC(=O)O
Activity [4]: is not an inhibitor [-]
Activity [5]: is not an inhibitor [-]

COc1ccc2c(c1)c(CC(=O)O)c(C)n2C(=O)c1ccc(Cl)cc1 [INDOMETHACIN]
Activity [6]: inhibitor [(at a rough estimate) 15 % of control]
Activity [7]: inhibitor [(at a rough estimate) 25 % of control]
